Results reported in ChEMBL document CHEMBL1649396, “Synthesis, biological evaluation of chrysin derivatives as potential immunosuppressive agents” (Eur J Med Chem, 2011).

Legend:
[1] = Immunosuppressive activity in BALB/c mouse T cells assessed as inhibition of anti-CD3/anti-CD28-stimulated cell proliferation after 72 hrs by MTT assay; type: functional, cell-based
How it was run: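 Female BALB/c mouse lymph node cells, 5 × 10⁵/well, stimulated with anti-CD3/anti-CD28 alongside graded compound for 72 h. MTT (4 mg/mL in PBS) was added 4 h before harvest. Formazan was dissolved in DMSO and read at 540 nm.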

[2] = tested on: T-cell; assay: Selectivity index, ratio of CC50 for BALB/c mouse T cells to IC50 for immunosuppressive activity in BALB/c mouse T cells; type: functional
[3] = Cytotoxicity against BALB/c mouse T cells after 48 hrs by MTT assay; type: cell-based, T-cell
How it was run: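 Lymph node cells from female BALB/c mice, 6-8 weeks old and specific-pathogen-free, plated at 5 × 10⁵ cells/well with graded compound for 48 h. Medium was RPMI 1640 with 10% fetal calf serum and penicillin/streptomycin, at 37 °C under 5% CO₂. MTT (4 mg/mL in PBS) was added 4 h before the end. Formazan was dissolved in DMSO and read at OD540. CC50 is the concentration reducing viability to 50%.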

[4] = Cytotoxicity against human L02 cells after 48 hrs by MTT assay; type: cell-based; conditions: L02, 48 h
How it was run: (§1)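 Cells seeded at 5 × 10⁵ per well and exposed to a range of compound concentrations for 48 h. MTT (4 mg/mL in PBS) added 4 h before end of incubation. Medium replaced by DMSO to dissolve formazan, absorbance read at 540 nm. Value reported as IC₅₀.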

[5] = tested on: K562; assay: Cytotoxicity against human K562 cells after 48 hrs by MTT assay; type: functional, cell-based; conditions: K562, 48 h; how it was run: as §1
[6] = tested on: KB; assay: Cytotoxicity against human KB cells after 48 hrs by MTT assay; type: functional, cell-based; how it was run: as §1
[7] = tested on: HepG2; assay: Cytotoxicity against human HepG2 cells after 48 hrs by MTT assay; type: functional, cell-based; conditions: HepG2, 48 h; how it was run: as §1
[8] = tested on: T-cell; assay: Immunosuppressive activity in anti-CD3/anti-CD28-stimulated BALB/c mouse T cells assessed as late apoptotic cells at 2 uM after 48 hrs by FACS analysis; type: functional
How it was run: (§2)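 Lymph node cells isolated from naive BALB/c mice, cultured with anti-CD3/anti-CD28 plus compound at 1, 2, 4 or 8 µM for 48 h. Cells were stained with Annexin V-FITC and propidium iodide and analysed by flow cytometry to give apoptotic, necrotic and viable fractions.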

[9] = tested on: T-cell; assay: Immunosuppressive activity in anti-CD3/anti-CD28-stimulated BALB/c mouse T cells assessed as early apoptotic cells at 2 uM after 48 hrs by FACS analysis; type: functional; how it was run: as §2
[10] = tested on: T-cell; assay: Immunosuppressive activity in anti-CD3/anti-CD28-stimulated BALB/c mouse T cells assessed as viable cells at 4 uM after 48 hrs by FACS analysis; type: functional; conditions: read-out: Activity; how it was run: as §2
[11] = tested on: T-cell; assay: Immunosuppressive activity in anti-CD3/anti-CD28-stimulated BALB/c mouse T cells assessed as early apoptotic cells at 1 uM after 48 hrs by FACS analysis; type: functional; how it was run: as §2
[12] = tested on: T-cell; assay: Immunosuppressive activity in anti-CD3/anti-CD28-stimulated BALB/c mouse T cells assessed as late apoptotic cells at 8 uM after 48 hrs by FACS analysis; type: functional; how it was run: as §2
[13] = Toxicity in po dosed BALB/c mouse; type: organism-based; conditions: in vivo
How it was run: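 Acute oral toxicity in female SPF BALB/c mice, 6–8 weeks old, by OECD 425 up-and-down procedure. Food withheld 3–4 h before and 1–2 h after dosing. Animals dosed one at a time at 24 h intervals, dose raised after survival and lowered after death, four more dosed after reversal. 35 animals in total. LD₅₀ estimated by maximum likelihood with AOT425StatPgm.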

[14] = tested on: T-cell; assay: Immunosuppressive activity in anti-CD3/anti-CD28-stimulated BALB/c mouse T cells assessed as viable cells at 8 uM after 48 hrs by FACS analysis; type: functional; conditions: read-out: Activity; how it was run: as §2
[15] = tested on: T-cell; assay: Immunosuppressive activity in anti-CD3/anti-CD28-stimulated BALB/c mouse T cells assessed as late apoptotic cells at 1 uM after 48 hrs by FACS analysis; type: functional; how it was run: as §2
[16] = tested on: T-cell; assay: Immunosuppressive activity in anti-CD3/anti-CD28-stimulated BALB/c mouse T cells assessed as late apoptotic cells at 4 uM after 48 hrs by FACS analysis; type: functional; how it was run: as §2
[17] = tested on: T-cell; assay: Immunosuppressive activity in anti-CD3/anti-CD28-stimulated BALB/c mouse T cells assessed as early apoptotic cells at 4 uM after 48 hrs by FACS analysis; type: functional; how it was run: as §2
[18] = tested on: T-cell; assay: Immunosuppressive activity in anti-CD3/anti-CD28-stimulated BALB/c mouse T cells assessed as non-viable necrotic cells at 2 uM after 48 hrs by FACS analysis; type: functional; how it was run: as §2
[19] = tested on: T-cell; assay: Immunosuppressive activity in anti-CD3/anti-CD28-stimulated BALB/c mouse T cells assessed as early apoptotic cells at 8 uM after 48 hrs by FACS analysis; type: functional; how it was run: as §2
[20] = tested on: T-cell; assay: Immunosuppressive activity in anti-CD3/anti-CD28-stimulated BALB/c mouse T cells assessed as viable cells at 1 uM after 48 hrs by FACS analysis; type: functional; conditions: read-out: Activity; how it was run: as §2
[21] = tested on: T-cell; assay: Immunosuppressive activity in anti-CD3/anti-CD28-stimulated BALB/c mouse T cells assessed as non-viable necrotic cells at 1 uM after 48 hrs by FACS analysis; type: functional; how it was run: as §2
[22] = tested on: T-cell; assay: Immunosuppressive activity in anti-CD3/anti-CD28-stimulated BALB/c mouse T cells assessed as non-viable necrotic cells at 4 uM after 48 hrs by FACS analysis; type: functional; how it was run: as §2
[23] = tested on: T-cell; assay: Immunosuppressive activity in anti-CD3/anti-CD28-stimulated BALB/c mouse T cells assessed as viable cells at 2 uM after 48 hrs by FACS analysis; type: functional; conditions: read-out: Activity; how it was run: as §2
[24] = tested on: T-cell; assay: Immunosuppressive activity in anti-CD3/anti-CD28-stimulated BALB/c mouse T cells assessed as induction of apoptosis after 48 hrs by FACS analysis; type: functional, cell-based; how it was run: as §2
[25] = tested on: T-cell; assay: Immunosuppressive activity in anti-CD3/anti-CD28-stimulated BALB/c mouse T cells assessed as non-viable necrotic cells at 8 uM after 48 hrs by FACS analysis; type: functional; how it was run: as §2

Cc1cccc(OC(=O)COc2cc(O)c3c(=O)cc(-c4ccccc4)oc3c2)c1C(=O)O
IC50 [1]: 37.2 µM | Ratio CC50/IC50 [2]: 8.02 | CC50 at 48 h [3]: 298 µM

COC(=O)c1ccc(Cl)cc1OC(=O)COc1cc(O)c2c(=O)cc(-c3ccccc3)oc2c1
IC50 [1]: 12.4 µM | Ratio CC50/IC50 [2]: 21.43 | CC50 at 48 h [3]: 265 µM

COC(=O)c1cc(F)ccc1OC(=O)COc1cc(O)c2c(=O)cc(-c3ccccc3)oc2c1
IC50 [1]: 6.82 µM | Ratio CC50/IC50 [2]: 50.08 | CC50 at 48 h [3]: 389 µM

COC(=O)c1cccc(OC)c1OC(=O)COc1cc(O)c2c(=O)cc(-c3ccccc3)oc2c1
IC50 [1]: 36.8 µM | Ratio CC50/IC50 [2]: 5.34 | CC50 at 48 h [3]: 196 µM

O=C(COc1cc(O)c2c(=O)cc(-c3ccccc3)oc2c1)Oc1cccc(Br)c1C(=O)O
IC50 [1]: 41.7 µM | Ratio CC50/IC50 [2]: 9.28 | CC50 at 48 h [3]: 388 µM

O=C(COc1cc(O)c2c(=O)cc(-c3ccccc3)oc2c1)Oc1cccc(Cl)c1C(=O)O
IC50 [1]: 38.9 µM | Ratio CC50/IC50 [2]: 9.39 | CC50 at 48 h [3]: 366 µM

Cc1cccc(C(=O)O)c1OC(=O)COc1cc(O)c2c(=O)cc(-c3ccccc3)oc2c1
IC50 [1]: 39.1 µM | Ratio CC50/IC50 [2]: 7.65 | CC50 at 48 h [3]: 299 µM

O=c1cc(-c2ccccc2)oc2cc(O)cc(O)c12 [CHRYSIN]
IC50 [1]: 44.2 µM | Ratio CC50/IC50 [2]: 9.7 | CC50 at 48 h [3]: 428 µM

O=C(COc1cc(O)c2c(=O)cc(-c3ccccc3)oc2c1)Oc1cccc(F)c1C(=O)O
IC50 [1]: 40.3 µM | Ratio CC50/IC50 [2]: 7.91 | CC50 at 48 h [3]: 319 µM

COC(=O)c1cc(C)ccc1OC(=O)COc1cc(O)c2c(=O)cc(-c3ccccc3)oc2c1
IC50 [1]: 25.7 µM | Ratio CC50/IC50 [2]: 11.93 | CC50 at 48 h [3]: 306 µM

O=c1[nH]cc(F)c(=O)[nH]1 [FLUOROURACIL]
IC50 [4]: 56 µM | IC50 [5]: 38 µM | IC50 [6]: 2.16 µM | IC50 [7]: 2.78 µM

O=C(COc1cc(O)c2c(=O)cc(-c3ccccc3)oc2c1)Oc1cc(Br)cc(Br)c1C(=O)O
IC50 [1]: 45.7 µM | Ratio CC50/IC50 [2]: 8.69 | CC50 at 48 h [3]: 398 µM

COC(=O)c1cc(Br)ccc1OC(=O)COc1cc(O)c2c(=O)cc(-c3ccccc3)oc2c1
Activity [8]: 30.09% | Activity [9]: 2.12% | viability at 4 µM [10]: 54.5% | IC50 [4]: 274 µM | Activity [11]: 3.79% | Activity [12]: 40.95% | IC50 [5]: 0.47 µM | LD50 [13]: 738 mg/kg | viability at 8 µM [14]: 50.1% | IC50 [1]: 0.78 µM | Ratio CC50/IC50 [2]: >576.92 | Activity [15]: 15.66% | Activity [16]: 38.7% | Activity [17]: 3.14% | Activity [18]: 3.61% | CC50 at 48 h [3]: > 450 µM | Activity [19]: 1.56% | viability at 1 µM [20]: 77% | Activity [21]: 3.56% | Activity [22]: 3.69% | IC50 [6]: 0.79 µM | IC50 [7]: 0.61 µM | viability at 2 µM [23]: 64.2% | Activity [24]: Dose-dependent effect | Activity [25]: 7.41%

O=C(COc1cc(O)c2c(=O)cc(-c3ccccc3)oc2c1)Oc1cccc(O)c1C(=O)O
IC50 [1]: 38.2 µM | Ratio CC50/IC50 [2]: 8.83 | CC50 at 48 h [3]: 338 µM

COC(=O)c1cc(Cl)ccc1OC(=O)COc1cc(O)c2c(=O)cc(-c3ccccc3)oc2c1
IC50 [1]: 3.74 µM | Ratio CC50/IC50 [2]: >116.57 | CC50 at 48 h [3]: > 436 µM

COC(=O)c1ccc(C)cc1OC(=O)COc1cc(O)c2c(=O)cc(-c3ccccc3)oc2c1
IC50 [1]: 31.1 µM | Ratio CC50/IC50 [2]: 8.04 | CC50 at 48 h [3]: 250 µM

COC(=O)c1ccc(Br)cc1OC(=O)COc1cc(O)c2c(=O)cc(-c3ccccc3)oc2c1
IC50 [1]: 17.6 µM | Ratio CC50/IC50 [2]: 18.54 | CC50 at 48 h [3]: 326 µM

O=C(COc1cc(O)c2c(=O)cc(-c3ccccc3)oc2c1)Oc1cc(Cl)cc(Cl)c1C(=O)O
IC50 [1]: 43.6 µM | Ratio CC50/IC50 [2]: 7.92 | CC50 at 48 h [3]: 345 µM

O=C(COc1cc(O)c2c(=O)cc(-c3ccccc3)oc2c1)Oc1c(Cl)cccc1C(=O)O
IC50 [1]: 38.7 µM | Ratio CC50/IC50 [2]: 9.45 | CC50 at 48 h [3]: 366 µM

COC(=O)c1ccccc1OC(=O)COc1cc(O)c2c(=O)cc(-c3ccccc3)oc2c1
IC50 [1]: 28.5 µM | Ratio CC50/IC50 [2]: 9.28 | CC50 at 48 h [3]: 265 µM

O=C(COc1cc(O)c2c(=O)cc(-c3ccccc3)oc2c1)Oc1c(Br)cccc1C(=O)O
IC50 [1]: 40.6 µM | Ratio CC50/IC50 [2]: 9.31 | CC50 at 48 h [3]: 379 µM

COC(=O)c1cc(O)ccc1OC(=O)COc1cc(O)c2c(=O)cc(-c3ccccc3)oc2c1
IC50 [1]: 29.5 µM | Ratio CC50/IC50 [2]: 8.94 | CC50 at 48 h [3]: 263 µM
